Test results taken from ChEMBL document CHEMBL1126909, “Synthesis and pharmacological examination of benzofuran, indan, and tetralin analogues of 3,4-(methylenedioxy)amphetamine” (J Med Chem, 1993).
The source made the active and inactive calls.

How the values were obtained:
[1] = species on record: Rattus norvegicus; assay: Inhibitory concentration against [3H]- 5-HT uptake in crude rat synaptosomes; format: functional; details: Brain
How it was run: (§1)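 Crude synaptosomes from male Sprague-Dawley rat tissue homogenised in ice-cold isotonic sucrose. Preincubated 5 min at 37 °C under aeration with pargyline (final 100 μM), then chilled. Tritiated transmitter added at 10 nM final and uptake run 5 min at 37 °C. Catecholamine buffer had 0.06 mM ascorbate. Filtered and counted by scintillation. 9–10 concentrations in triplicate, 3–4 experiments, four-parameter logistic fit for IC50 ± SEM.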

[2] = species on record: Rattus norvegicus; assay: Inhibitory concentration against [3H]- NE uptake in crude rat synaptosomes; format: functional; details: Brain; how it was run: as §1
[3] = species on record: Rattus norvegicus; assay: Inhibitory concentration against [3H]- DA uptake in crude rat synaptosomes; format: functional; details: Brain; how it was run: as §1
[4] = system: Rattus norvegicus; assay: Number of animals tested to that of number of animals disrupted in (s)-amphetamine trained at 0.500 mg/kg; Number of animals tested=15; format: functional; details: dose 0.5 mg/kg
[5] = system: Rattus norvegicus; assay: Percentage of nondisrupted animals selecting drug liver in (S)-amphetamine trained at 0.250 mg/kg; format: functional; details: dose 0.25 mg/kg
How it was run: (§2)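 Rats and training are as above: male Sprague-Dawley, food-restricted, with training doses per drug group. Test drug was given ip in saline 30 min before extinction sessions. %SDL is the share of nondisrupted rats reaching 50 presses on the drug lever. A rat not completing 50 presses in 5 min was scored as disrupted.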

[6] = system: Rattus norvegicus; assay: Tested for drug-discrimination stimulus effect at 0.250 mg/kg in s)-amphetamine trained animals; NS= No substitution; format: functional, organism-based; set-up: dose 0.25 mg/kg
How it was run: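 Food-restricted male Sprague-Dawley rats were trained to tell (S)-amphetamine sulfate 1 mg/kg from saline. Test drug was given ip in 0.9% saline 30 min before extinction sessions, with 50 presses on one lever required within 5 min. No substitution was defined as 59% or less of nondisrupted rats selecting the drug lever, judged on the maximum across doses.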

[7] = system: Rattus norvegicus; assay: Percentage of nondisrupted animals selecting drug liver in (S)-amphetamine trained at 0.125 mg/kg; format: functional; how it was run: as §2
[8] = system: Rattus norvegicus; assay: Number of animals tested to that of number of animals disrupted in (s)-amphetamine trained at 0.125 mg/kg; Number of animals tested=15; format: functional
How it was run: (§3)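 Drug-discrimination rats were male Sprague-Dawley, 175–200 g, kept at about 80% of free-feeding weight. They were trained against saline on (S)-1c·HCl 1.75 mg/kg, 3·HCl 1.71 mg/kg or (S)-amphetamine sulfate 1 mg/kg. Test drug was given ip in 0.9% saline at 1 mL/kg, 30 min before sessions run under extinction. A session ended at 50 presses on one lever; failing 50 presses within 5 min was scored as disrupted.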

[9] = system: Rattus norvegicus; assay: Tested for drug-discrimination stimulus effect at 0.250 mg/kg in S-1c trained animals; 0.15-0.28; format: functional
How it was run: (§4)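 Male Sprague-Dawley rats (175–200 g) held at about 80% of free-feeding weight were trained on two levers to tell (S)-1c·HCl 1.75 mg/kg from saline. Test drugs were given in 0.9% saline, ip, 30 min before sessions run under extinction. A session ended at 50 presses on one lever, or was scored disrupted if not done within 5 min. %SDL counts nondisrupted rats. ED50 and 95% CI were derived by Litchfield–Wilcoxon.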

[10] = system: Rattus norvegicus; assay: Number of animals tested to that of number of animals disrupted in 3 trained at 1 mg/kg; Number of animals tested=10; format: functional; how it was run: as §3
[11] = system: Rattus norvegicus; assay: Number of animals tested to that of number of animals disrupted in S-1c trained at 0.500 mg/kg; Number of animals tested=15; format: functional; details: dose 0.5 mg/kg; how it was run: as §3
[12] = system: Rattus norvegicus; assay: Number of animals tested to that of number of animals disrupted in 3 trained at 0.125 mg/kg; Number of animals tested=10; format: functional; how it was run: as §3
[13] = system: Rattus norvegicus; assay: Number of animals tested to that of number of animals disrupted in 3 trained at 0.250 mg/kg; Number of animals tested=11; format: functional; details: dose 0.25 mg/kg; how it was run: as §3
[14] = system: Rattus norvegicus; assay: Number of animals tested to that of number of animals disrupted in 3 trained at 0.500 mg/kg; Number of animals tested=12; format: functional; details: dose 0.5 mg/kg; how it was run: as §3
[15] = system: Rattus norvegicus; assay: Percentage of nondisrupted animals selecting drug liver in (S)-amphetamine trained at 0.500 mg/kg; format: functional; details: dose 0.5 mg/kg; how it was run: as §2
[16] = system: Rattus norvegicus; assay: Percentage of nondisrupted animals selecting drug liver in 3 trained at 0.500 mg/kg; format: functional; details: dose 0.5 mg/kg; how it was run: as §2
[17] = system: Rattus norvegicus; assay: Percentage of nondisrupted animals selecting drug liver in 3 trained at 0.250 mg/kg; format: functional; details: dose 0.25 mg/kg; how it was run: as §2
[18] = system: Rattus norvegicus; assay: Number of animals tested to that of number of animals disrupted in S-1c trained at 0.250 mg/kg; Number of animals tested=15; format: functional; details: dose 0.25 mg/kg; how it was run: as §3
[19] = system: Rattus norvegicus; assay: Percentage of nondisrupted animals selecting drug liver in S-1c trained at 0.125 mg/kg; format: functional; how it was run: as §2
[20] = system: Rattus norvegicus; assay: Number of animals tested to that of number of animals disrupted in S-1c trained at 1 mg/kg; Number of animals tested=9; format: functional; how it was run: as §3
[21] = system: Rattus norvegicus; assay: Percentage of nondisrupted animals selecting drug liver in S-1c trained at 1 mg/kg; format: functional
[22] = system: Rattus norvegicus; assay: Number of animals tested to that of number of animals disrupted in (s)-amphetamine trained at 1 mg/kg; Number of animals tested=10; format: functional; how it was run: as §3
[23] = system: Rattus norvegicus; assay: Number of animals tested to that of number of animals disrupted in S-1c trained at 0.125 mg/kg; Number of animals tested=14; format: functional; how it was run: as §3
[24] = system: Rattus norvegicus; assay: Number of animals tested to that of number of animals disrupted in (s)-amphetamine trained at 0.250 mg/kg; Number of animals tested=14; format: functional; details: dose 0.25 mg/kg; how it was run: as §3
[25] = system: Rattus norvegicus; assay: Percentage of nondisrupted animals selecting drug liver in (S)-amphetamine trained at 1 mg/kg; format: functional; how it was run: as §2
[26] = system: Rattus norvegicus; assay: Percentage of nondisrupted animals selecting drug liver in S-1c trained at 0.250 mg/kg; format: functional; details: dose 0.25 mg/kg
[27] = system: Rattus norvegicus; assay: Percentage of nondisrupted animals selecting drug liver in S-1c trained at 0.500 mg/kg; format: functional; details: dose 0.5 mg/kg; how it was run: as §4
[28] = system: Rattus norvegicus; assay: Percentage of nondisrupted animals selecting drug liver in 3 trained at 0.125 mg/kg; format: functional; how it was run: as §2
[29] = system: Rattus norvegicus; assay: Percentage of nondisrupted animals selecting drug liver in 3 trained at 1 mg/kg; format: functional; how it was run: as §2
[30] = species on record: Rattus norvegicus; assay: Tested for drug-discrimination stimulus effect in 3-trained rats; format: functional

Work on `CC(N)Cc1ccc2c(c1)OCO2` (stereo unspecified) [TENAMFETAMINE] yielded an IC50 [1] of 369 nM, an IC50 [2] of 629 nM and an IC50 [3] of 1360 nM.
Work on `CC(N)Cc1ccc2c(c1)CCC2` (stereo unspecified) yielded an IC50 [1] of 82 nM, an Activity [4] of 7 and an SDL [5] of 0%. The ED50 [6] was “inactive”, the SDL [7] was 0% and the Activity [8] was 2. For the same compound, the ED50 [9] was 0.2 mg/kg, the Activity [10] was 8 and the Activity [11] was 3. It also gave an Activity [12] of 2, an Activity [13] of 5 and an Activity [14] of 6. For the same compound, the SDL [15] was 0%, the SDL [16] was 83% and the SDL [17] was 17%. It also gave an Activity [18] of 5, an IC50 [2] of 849 nM and an SDL [19] of 9%. The Activity [20] was 2, the SDL [21] was 100% and the Activity [22] was 6. For the same compound, the IC50 [3] was 1850 nM, the Activity [23] was 3 and the Activity [24] was 2. For the same compound, the SDL [25] was 0%, the SDL [26] was 70% and the SDL [27] was 100%. For the same compound, the SDL [28] was 13% and the SDL [29] was 100%.
`CC(N)Cc1ccc2c(c1)CCCC2` (stereo unspecified) showed an IC50 [1] of 121 nM, an IC50 [2] of 3370 nM and an IC50 [3] of 6440 nM.
`COc1cc2c(cc1C)CC(N)C2` (stereo unspecified) showed an ED50 [30] of 0.56 mg/kg.
